This passage reports inhibition in vivo, Activity and IC50 results from ChEMBL document CHEMBL1157729, “Structure-activity relationship and mechanism of action studies of manzamine analogues for the control of neuroinflammation and cerebral infections” (J Med Chem, 2010).

≈ marks a conversion by molar mass, not a printed value.

The subject of series [1] is Plasmodium berghei. In words: Antiplasmodial activity against Plasmodium berghei NK65 infected in Swiss Webster mice (Mus musculus) assessed as average parasitaemia at 100 mg/kg, perorally administered 1 day after infection measured after 21 days post infection. It is filed as functional. Conditions: route oral. The procedure, abridged: (§1)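 Male Swiss Webster mice (18-20 g, ≥5/group) inoculated i.p. with 2×10^7 P. berghei NK-65 parasitized RBC, given a single oral dose (100 μl, SSV or dilute HCl vehicle); parasitemia by Giemsa-stained tail blood smears days 5–28; activity as % decrease versus untreated controls on day 5.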

The test system of series [2] is Mus musculus. As to the kind of experiment: Toxicity in Plasmodium berghei NK65 infected Swiss Webster mice (Mus musculus) assessed as weight loss at 200 mg/kg, perorally. The note with it: in vivo, po. On the set-up: dose 200 mg/kg, route oral. The format is organism-based. The procedure, abridged: (§2)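 P. berghei NK-65 infection in male Swiss Webster mice (18-20 g; 2×10^7 parasitized erythrocytes i.p.; ≥5 per group). A single oral dose of 100 μl, diluted in SSV or 0.01 M HCl, then observation for toxicity signs and body weight. Parasitemia read from Giemsa-stained tail smears from day 5 through day 28. Mice free of parasitemia through day 28 counted as cured.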

For series [3], the system named is Plasmodium berghei. In words: Antiplasmodial activity against Plasmodium berghei NK65 infected in Swiss Webster mice (Mus musculus) assessed as average parasitaemia at 100 mg/kg, perorally administered 1 day after infection measured after 10 days post infection. It is filed as functional. Conditions: route oral.
Series [4] relates to Plasmodium berghei. As to the kind of experiment: Antiplasmodial activity against Plasmodium berghei NK65 infected in Swiss Webster mice (Mus musculus) assessed as average parasitaemia at 200 mg/kg, perorally administered 1 day after infection measured after 10 days post infection. It is filed as functional. The note with it: Plasmodium berghei, NK65, route oral. The procedure, abridged:
as §1

Series [5] deals with Plasmodium berghei. In words: Antiplasmodial activity against Plasmodium berghei infected in mice (Mus musculus) at 5 mg/kg, subcutaneously administered 1 day post infection for 3 days. The format is functional. The note with it: route subcutaneous.
The subject of series [6] is Plasmodium berghei. In words: Antiplasmodial activity against Plasmodium berghei NK65 infected in Swiss Webster mice (Mus musculus) assessed as average parasitaemia at 200 mg/kg, perorally administered 1 day after infection measured after 28 days post infection. The format is functional. The note with it: Plasmodium berghei, NK65, route oral. The procedure, abridged:
as §1

For series [7], the system named is Plasmodium berghei. In words: Antiplasmodial activity against Plasmodium berghei NK65 infected in Swiss Webster mice (Mus musculus) assessed as average parasitaemia at 10 mg/kg, perorally administered 1 day after infection for 3 days measured after 21 days post infection. Conditions: route oral. It is filed as functional.
The subject of series [8] is Plasmodium berghei. In words: Antiplasmodial activity against Plasmodium berghei NK65 infected in Swiss Webster mice (Mus musculus) assessed as average parasitaemia at 50 mg/kg, perorally administered 1 day after infection measured after 14 days post infection. Conditions: route oral. The format is functional. The procedure, abridged: as §1
Series [9] relates to Plasmodium berghei. As to the kind of experiment: Antiplasmodial activity against Plasmodium berghei NK65 infected in Swiss Webster mice (Mus musculus) assessed as average parasitaemia at 10 mg/kg, perorally administered 1 day after infection for 3 days measured after 14 days post infection. It is filed as functional. The note with it: route oral.
Series [10] relates to Plasmodium berghei. In words: Antiplasmodial activity against Plasmodium berghei NK65 infected in Swiss Webster mice (Mus musculus) assessed as average parasitaemia at 1.1 mg/kg, perorally administered 1 day after infection for 3 days measured after 28 days post infection. It is filed as functional. Conditions: route oral. The procedure, abridged:
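Male Swiss Webster mice (18-20 g, ≥5/group) inoculated i.p. with 2×10^7 P. berghei NK-65 parasitized RBC; oral dosing (100 μl, SSV or dilute HCl vehicle) once daily for 3 days from day 1; Giemsa-stained tail blood smears days 5–28; inhibition is % decrease versus untreated controls on day 5.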

A further series deals with Cryptococcus neoformans. As to the kind of experiment: Antifungal activity against Cryptococcus neoformans ATCC 90113. It is filed as functional, organism-based. The procedure, abridged:
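Broth microdilution per modified CLSI method; samples serially diluted in 20% DMSO/saline, tested in duplicate; inocula set by OD630 of suspensions in incubation broth; growth read at 630 nm before and after incubation; amphotericin B drug control.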

Series [11] deals with Mus musculus. As to the kind of experiment: Toxicity in Plasmodium berghei NK65 infected Swiss Webster mice (Mus musculus) assessed as weight loss at 10 mg/kg, intraperitoneally administered 1 day after infection measured after 3 days post infection. It is filed as organism-based. On the set-up: dose 10 mg/kg, route intraperitoneal. The note with it: in vivo, ip, 72 h.
Series [12] concerns Plasmodium berghei. In words: Antiplasmodial activity against Plasmodium berghei NK65 infected in Swiss Webster mice (Mus musculus) at 10 mg/kg, po. It is filed as functional.
For series [13], the system named is Plasmodium berghei. In words: Antiplasmodial activity against Plasmodium berghei NK65 infected in Swiss Webster mice (Mus musculus) assessed as average parasitaemia at 1.1 mg/kg, perorally administered 1 day after infection for 3 days measured after 14 days post infection. The note with it: route oral. It is filed as functional.
The next series deals with HeLa. In words: Cell cycle arrest in human HeLa cells assessed as increase in G0/G1 phase accumulation at 20 uM after 24 hrs by FACS analysis. It is filed as functional. (In flow cytometry, cells or beads pass a laser one at a time.)
In series [14] the test system is Plasmodium berghei. As to the kind of experiment: Antiplasmodial activity against Plasmodium berghei NK65 infected in Swiss Webster mice (Mus musculus) assessed as average parasitaemia at 1.1 mg/kg, perorally administered 1 day after infection for 3 days measured after 21 days post infection. The format is functional. The note with it: route oral.
The subject of series [15] is Plasmodium berghei. As to the kind of experiment: Antiplasmodial activity against Plasmodium berghei NK65 infected in Swiss Webster mice (Mus musculus) assessed as average parasitaemia at 50 mg/kg, perorally administered 1 day after infection measured after 10 days post infection. Conditions: route oral. It is filed as functional.
In series [16] the test system is Plasmodium berghei. As to the kind of experiment: Antiplasmodial activity in Plasmodium berghei NK65 infected in Swiss Webster mice (Mus musculus) assessed as survivability at 1.1 mg/kg, perorally administered 1 day after infection for 3 days measured after 28 days post infection. The note with it: route oral. It is filed as functional. The procedure, abridged: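 Male Swiss Webster mice (18-20 g), at least 5 per group, inoculated i.p. with 2×10^7 P. berghei NK-65-parasitized red cells from a donor mouse. Oral dosing (100 μl, in SSV or 0.01 M HCl dilutions) from day one post-infection on a 3-day schedule (modified Peters test). Giemsa-stained tail-blood smears read from day 5 to day 28. Cure means no parasitemia through day 28.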

In series [17] the test system is Plasmodium berghei. As to the kind of experiment: Antiplasmodial activity against Plasmodium berghei NK65 infected in Swiss Webster mice (Mus musculus) assessed as average parasitaemia at 5 mg/kg, perorally administered 1 day after infection for 3 days measured after 7 days post infection. The note with it: route oral. It is filed as functional.
The subject of series [18] is Plasmodium berghei. As to the kind of experiment: Antiplasmodial activity against Plasmodium berghei infected in mice (Mus musculus) at 5 mg/kg, perorally administered 1 day post infection for 3 days. The format is functional. The note with it: route oral.
For series [19], the system named is Plasmodium berghei. In words: Antiplasmodial activity against Plasmodium berghei NK65 infected in Swiss Webster mice (Mus musculus) assessed as average parasitaemia at 200 mg/kg, perorally administered 1 day after infection measured after 21 days post infection. It is filed as functional. The note with it: Plasmodium berghei, NK65, route oral. The procedure, abridged:
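Male Swiss Webster mice (18-20 g), at least 5 per group, were inoculated ip with 2×10^7 P. berghei NK-65-parasitized red cells from a donor mouse and given a single oral dose (100 μl). Stock was made in SSV or 0.1 M HCl and diluted in SSV or 0.01 M HCl. Parasitemia was read from Giemsa-stained tail blood smears from day 5 to day 28. Cure meant no parasitemia through day 28.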

Series [20] concerns Mus musculus. In words: Toxicity in Plasmodium berghei NK65 infected Swiss Webster mice (Mus musculus) assessed as weight loss at 300 mg/kg, perorally. It is filed as organism-based. On the set-up: dose 300 mg/kg, route oral. Conditions: in vivo, po. The procedure, abridged:
as §2

The nature of series [21]: Antineuroinflammatory activity in LPS-stimulated rat neonatal microglia assessed as inhibition of PMA-induced superoxide anion production preincubated 15 mins prior to PMA challenge measured after 70 mins. The format is functional, cell-based.
Series [22] can be described thus: Antineuroinflammatory activity in LPS-stimulated rat neonatal microglia assessed as drug level causing 50% PMA-induced LDH release preincubated 15 mins prior to PMA challenge measured after 70 mins. It is filed as functional. The procedure, abridged: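 Neonatal rat microglia (2 × 10^5/well) primed with E. coli LPS 0.3 ng/mL for 17 h at 35.9 °C, washed with HBSS, given compound (0.01–10 μM) or DMSO 15 min, then PMA 1 μM; LDH read spectrophotometrically after 70 min; LDH50 relative to Triton X-100 (0.1%) release; duplicates.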

By inhibition in vivo is commonly meant the share of the control response that was lost under treatment. Broadly, the IC50 is the concentration that gives 50% inhibition. `O[C@]12C=C(c3nccc4c3[nH]c3ccccc34)[C@@H]3CCN(CCCC/C=C\CC1)C[C@@]31C[C@@H]3/C=C\CCCCN3[C@H]12` [MANZAMINE A]: the inhibition in vivo at 100 mg/kg with Plasmodium berghei [1] and in the series on Plasmodium berghei [3] was 0% throughout. The Activity entry is “Toxic” in the series on Mus musculus [2]; 19.7 days with Plasmodium berghei [5]; “Toxic” with Mus musculus [11]; 67.2% in the series with HeLa; 24.3 days with Plasmodium berghei [18]; “Non-toxic” in the series with Mus musculus [20]. In addition, the Activity in series [22] is greater than 10 µM. Moreover, the inhibition in vivo at 200 mg/kg in the series on Plasmodium berghei [4], with Plasmodium berghei [6] and in the series with Plasmodium berghei [19] was 0% throughout. Moreover, the inhibition in vivo at 10 mg/kg was 1.9% in the series with Plasmodium berghei [7], 0.9% in the series on Plasmodium berghei [9] and greater than 30% with Plasmodium berghei [12]. Also, the inhibition in vivo at 50 mg/kg in the series on Plasmodium berghei [8] amounted to 1%; in the series on Plasmodium berghei [15] it was 0%. Besides, the inhibition in vivo at 1.1 mg/kg turned out to be 58.6% with Plasmodium berghei [10], 21.7% in the series with Plasmodium berghei [13], 39.6% in the series with Plasmodium berghei [14] and 50% in the series on Plasmodium berghei [16]. The IC50 is 1 µg/mL (≈ 1.82 µM) with Cryptococcus neoformans and 100 nM in series [21]. For the same molecule, in the series on Plasmodium berghei [17], the inhibition in vivo at 5 mg/kg came to 4.5%.
